Screening results (PubChem BioAssay)
GPR7 antagonist: GPR7 receptor antagonists, primary screen, cell-based, fluorescence, single concentration; GPR7-expressing cells, fluorescence antagonist assay; inhibition, % at 4.4 µM; Neuropeptides B/W receptor type 1 (Homo sapiens), P48145; AID 1861, 2009; 1.1% of 290,000 active; in the data active means inhibition above about 16%, passing the limit was not always enough;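 further: cells stimulated with the agonist NPW; 0% = agonist with vehicle and 100% = vehicle without agonist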
LANA-H2A inh: blockers of LANA interaction with H2A/H2B – biochemical, FP readout, HTS, primary screen; cell-free LANA-H2A/H2B peptide, fluorescence polarization; inhibition, % (no concentration beside the values); 0.6% of 320,000 active; AID 2629, 2010; in the data active means inhibition mostly above about 10%, no sharp cut-off; inactive means mostly below about 6.7%
TRPML3 agonist: human TRPML3 channel agonists, primary screen, cell-based, HEK293 TRPML3-YFP, Fluo-8 calcium fluorescence, 3 µM | AID 1448, 2008 | 100% = the carbachol control signal | 0.29% of 220,000 active | activation, % at 3 µM;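 active means activation above its plate's cutoff, the mean activation of the plate's test wells plus 3 SD, cut at about 12% in these data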;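 further: 0% = DMSO only wells and 100% = carbachol wells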
Target sequence (Q8TDD5 whole entry, looked up): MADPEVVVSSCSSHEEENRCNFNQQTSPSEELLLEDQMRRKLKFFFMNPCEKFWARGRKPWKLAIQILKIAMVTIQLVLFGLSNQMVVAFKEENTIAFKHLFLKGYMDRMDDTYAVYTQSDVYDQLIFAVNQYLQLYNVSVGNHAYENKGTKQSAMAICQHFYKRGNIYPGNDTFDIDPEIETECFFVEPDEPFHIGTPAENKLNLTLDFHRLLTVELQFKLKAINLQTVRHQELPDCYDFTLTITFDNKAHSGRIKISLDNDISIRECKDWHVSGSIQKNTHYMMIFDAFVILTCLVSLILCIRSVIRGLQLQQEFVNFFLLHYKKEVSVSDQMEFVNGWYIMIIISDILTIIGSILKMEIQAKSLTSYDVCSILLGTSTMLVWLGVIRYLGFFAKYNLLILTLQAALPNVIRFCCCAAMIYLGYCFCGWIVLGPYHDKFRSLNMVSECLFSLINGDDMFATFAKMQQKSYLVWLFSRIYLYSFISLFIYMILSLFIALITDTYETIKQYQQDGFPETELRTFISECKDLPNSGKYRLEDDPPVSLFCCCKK
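Test system – HEK293 line with stable expression of human TRPML3-YFP channel · Control set – carbachol 87 µM final as high control (100%), DMSO as low control (0%) · Signal – Fluo-8 calcium dye fluorescence, ex 470-495, em 515-575 nm · Incubation – 1-h 37 °C dye load, 5-s basal, 120-s post-compound reads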
TAAR1 antagonist: human TAAR1 antagonists, primary screen, Fluo-8 calcium fluorescence, CHO RD-HGA16 cells | Trace amine-associated receptor 1 (Homo sapiens), Q96RJ0 | antagonist | inhibition, % at 3 µM | 1.5% of 360,000 active | AID 624466, 2012;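 active means inhibition above a per-plate cutoff, the mean inhibition of test compounds on that plate plus 3 SD, cut at about 49% in these data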;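 further: 0% = DMSO plus EC80 beta-PEA response and 100% = DMSO alone without agonist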
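Test system – hTAAR1-expressing CHO RD-HGA16 cells, Gα16-coupled · Also added – β-PEA at EC80 concentration, post-compound challenge · Compound – 3 µM, single point · Incubation – dye loading 75 min at 37 °C, then 30 min room temperature · Measured by – Fluo-8 intracellular calcium dye fluorescence, real-time kinetic reads · Benchmarks – vehicle and agonist controls · Replicates – singlicate, one well per test compound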
TAAR1 ag: human TAAR1 agonists, primary screen, Fluo-8 calcium fluorescence, CHO RD-HGA16 cells. 0.99% of 360,000 active. activation, % at 3 µM. vehicle wells 0%, saturating PEA agonist 100%;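 active means activation above the mean activation of all test compounds in the run plus 3 SD, cut at about 38% in these data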
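test system = CHO RD-HGA16 cells carrying human TAAR1 plus Gα16 | schedule = 17-24 h seeding, 75 min 37 °C dye, 30 min RT | compound dosing = 3 µM single concentration | control set = DMSO and PEA EC100 | replicates = n 1 | signal = Fluo-8 fluorescence, 5 s baseline then 140 s kinetic read | measure = percent activation vs PEA EC100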
TRPN1 ag: zebrafish TRPN1 channel agonists, primary screen, cell-based, HEK293, calcium fluorescence. transient receptor potential cation channel N1 (TRPN1/NompC), Danio rerio. HEK293 zebrafish TRPN1-YFP, Fluo-8 calcium fluorescence; 100% = response to 87 µM carbachol. activation, % at 3 µM. 0.18% of 220,000 active. AID 1424, 2008;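 active means activation above its plate's cutoff, the mean activation of test wells on that plate plus 3 SD, cut at about 19% in these data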;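 further: 0% = DMSO alone and 100% = 87 µM carbachol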
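Assay system: Zebrafish TRPN1-YFP in HEK293 cells | Incubation: Dye loading 1 h at 37 °C, then 30 min room temperature | Measured by: Kinetic Fluo-8 fluorescence, ex 470-495, em 515-575 nm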
TAAR1 ag conf: human TAAR1 agonists, retest of hits, confirmation, Fluo-8 calcium fluorescence, CHO RD-HGA16 cells; 82% of 2,400 active; scaled: DMSO 0%, maximal phenethylamine 100%; shares compounds with TAAR1 ag; activation, % at 3 µM;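 active means activation above a cutoff set at the run's mean compound activation plus 3 SD, cut at about 39% in these data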
Ga16 ag counter: nonselective calcium mobilization agonists, CHO-Ga16 cells, counter-screen for hTAAR1 agonist project, cell-based, fluorescence, CHO-Ga16 parental line | shares compounds with TAAR1 ag | activation, % at 3 µM | Fluo-8 calcium fluorescence; normalized to maximal ATP response, DMSO zero | 50% of 2,400 active;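 active means activation above the run cutoff, the mean activation over all tested wells plus 3 SD, cut at about 12% in these data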;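 further: 0% = DMSO wells and 100% = maximal ATP response on the peak over basal ratio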
TAAR1 desens: TAAR1 desensitization by agonist hits, confirmation, counter-screen for TAAR1 agonist project, cell-based, fluorescence, tachyphylaxis. shares compounds with TAAR1 ag. CHO RD-HGA16 hTAAR1, Fluo-8 calcium, beta-PEA response inhibition. inhibition, % at 3 µM. 46% of 2,400 active;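 active means inhibition above the run cutoff, the mean inhibition of all test compounds plus 3 SD, cut at about 49% in these data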;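 further: beta-PEA stimulus applied at its EC80; loss of beta-PEA calcium signal after compound pretreatment read as receptor desensitization; 0% = DMSO with beta-PEA at EC80 and 100% = DMSO alone without agonist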
Ga16 antag count: inhibition of ATP-evoked calcium response in CHO-Ga16 cells, counter-screen for TAAR1 agonist project, cell-based, fluorescence; shares compounds with TAAR1 ag; CHO-Ga16 ATP-induced calcium, Fluo-8 fluorescence; inhibition, % at 3 µM; 39% of 2,400 active;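 active means inhibition above the plate's mean compound inhibition plus 3 SD, computed per plate, cut at about 22% in these data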;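 further: 0% = EC80 ATP with DMSO and 100% = DMSO wells without ATP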
* = called active by the depositor; x = no result shown. A selection: hits, their analogues and other compounds. The true share with any hit is near 3.4%.

SMILES	GPR7 antagonist	LANA-H2A inh	TRPML3 agonist	TAAR1 antagonist	TAAR1 ag	TRPN1 ag	TAAR1 ag conf	Ga16 ag counter	TAAR1 desens	Ga16 antag count
Cc1cccc(Nc2cc(C)c3c(O)cccc3n2)c1C	9	-8	3	82*	94*	2	96*	22*	92*	17
Cc1cc(C(=O)COC(=O)c2ccc(NC(=O)CC#N)cc2)c(C)n1CCc1ccc(F)cc1	x	-1	x	46	55*	x	82*	6	77*	30*
O=Nc1ccc(Br)cn1	x	x	x	-8	2	x	x	x	x	x
COc1cc(OC)c2c(-c3ccccc3)cc(=O)oc2c1C(CCN1CCCCC1)c1ccc2c(c1)OCO2 (centres undefined)	x	2	x	13	43*	x	45*	12*	20	16
Cc1ccc(NC(=O)[C@@H](Cc2ccccc2)NC(=O)[C@H]2O[C@@H](n3ccc(=O)[nH]c3=O)[C@H](O)[C@@H]2O)cc1C	x	x	x	-17	0	x	x	x	x	x
Cc1c(Br)c([N+](=O)[O-])nn1CC(=O)N1CCc2ccccc2C1	-3	-5	0	-22	63*	-1	60*	2	15	7
Oc1ccc(CN2CCc3ccccc3C2)c2cccnc12	-1	5	1	62*	81*	1	77*	0	24	6
COCc1[nH]nc2c1C(c1ccccc1)NC2=O (centres undefined)	x	x	x	-29	1	x	x	x	x	x
CCOC(=O)/C=C1/SCC(=O)N1CCOc1cccc(Br)c1	x	x	x	-16	1	x	x	x	x	x
NNC(=O)c1cc(-c2cccs2)nc2ccccc12	-13	3	0	-17	-2	0	x	x	x	x
Cc1oc(=O)c(NC(=O)c2cccc(Cl)c2)cc1C(=O)c1ccccc1	-12	0	1	28	55*	2	11	10	37	31*
O=c1cnnc(Nc2ccc(F)cc2)[nH]1	-18	-2	1	25	46*	0	57*	2	3	4
COC(=O)c1ccc(CN2C(=O)[C@]3(OCCC=C[C@H]3C)c3cc(OC)ccc32)cc1	x	x	x	-34	0	x	x	x	x	x
CC1(C(=O)Nc2ccccc2F)CCN1C(=O)Cc1ccc(-c2ccccc2)cc1 (centres undefined)	x	x	x	-13	7	x	x	x	x	x
O=C(NC(=S)NNC(=O)c1cc2ccccc2cc1O)c1ccco1	-9	2	1	2	75*	7	44*	37*	24	25*
